Experimental data pooled from the literature.
Target: Homeodomain-interacting protein kinase 4 (HIPK4, Homo sapiens, UniProt Q8NE63)
One construct used (Q8NE63 1-616): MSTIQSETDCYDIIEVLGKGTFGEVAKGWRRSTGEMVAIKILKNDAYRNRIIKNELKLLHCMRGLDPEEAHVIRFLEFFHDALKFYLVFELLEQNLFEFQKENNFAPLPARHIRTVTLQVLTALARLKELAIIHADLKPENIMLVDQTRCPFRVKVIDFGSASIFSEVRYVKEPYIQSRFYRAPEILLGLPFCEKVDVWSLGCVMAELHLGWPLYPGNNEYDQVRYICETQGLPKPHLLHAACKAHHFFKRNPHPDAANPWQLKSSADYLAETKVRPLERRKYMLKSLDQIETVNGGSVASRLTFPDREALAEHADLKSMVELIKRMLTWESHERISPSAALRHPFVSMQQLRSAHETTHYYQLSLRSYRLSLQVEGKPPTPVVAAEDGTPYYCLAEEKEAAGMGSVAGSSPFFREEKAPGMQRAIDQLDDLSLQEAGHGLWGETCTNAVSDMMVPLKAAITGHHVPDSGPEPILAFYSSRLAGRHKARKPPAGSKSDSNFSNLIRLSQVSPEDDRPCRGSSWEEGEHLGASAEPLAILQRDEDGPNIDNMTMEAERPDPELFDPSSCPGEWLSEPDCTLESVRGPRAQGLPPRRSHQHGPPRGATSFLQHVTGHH

| Structure (SMILES) | observed | mode | method | concentration | endpoint | value |
| --- | --- | --- | --- | --- | --- | --- |
| Nc1ncnc2occ(-c3ccc(NC(=O)Nc4cc(C(F)(F)F)ccc4F)cc3)c12 | cell-free assay | inhibitor |  | 20 µM | remaining signal | 0.95% |
| CC(=O)c1c(NS(C)(=O)=O)c2cc(-c3ccc(Cl)cc3)c(-c3ccc(Cl)cc3Cl)nc2n(C)c1=O | cell-free assay |  | competition with immobilised ligand | 1 µM | remaining binding | 93% |
| N#CCCc1ccc2c(c1)-c1[nH]c3ccc([N+](=O)[O-])cc3c1CC(=O)N2 | cell-free assay |  |  | 0.5 µM | remaining signal | 113% |
| O=C(O)c1ccc2c(c1)nc(NCCc1cccc(Cl)c1)c1ccncc12 | enzyme activity | inhibitor | radiometric | 1 µM | remaining activity | 47% |
| COc1cc2ncnc(Nc3ccc(Oc4ccccc4)c(C)c3C)c2cc1OC | enzyme activity | inhibitor |  | 1 µM | inhibition | -2% |
| CS(=O)(=O)N1CCCC(NC(=O)[C@H](CCC2CCCCC2)NC(=O)c2ccc(CNC(=O)c3cnc4ccccn34)cc2)C1 (some centres unmarked) | cell-free assay |  | competition with immobilised ligand | 0.1 µM | remaining binding | 88% |
| CNC(=O)c1cc2c(Oc3ccc(NC(=O)C4(C(=O)Nc5ccc(F)cc5)CC4)cc3)ccnc2cc1OC | enzyme activity | inhibitor | radiometric | 1 µM | inhibition | 102% |
| CCCOc1ccc([C@@H]2[C@@H](C(=O)O)[C@H](c3ccc4c(c3)OCO4)CN2CC(=O)Nc2c(CC)cccc2CC)cc1 | cell-free assay |  | competition with immobilised ligand | 1 µM | remaining binding | 65% |
| O=C(O)c1ccc2c(c1)nc(Nc1ccc(F)c(Cl)c1)c1ccncc12 | enzyme activity | inhibitor | radiometric | 1 µM | remaining activity | 75% |
| O=C(Nc1cnn(-c2csc(C(=O)NC3COC3)c2)c1)Nc1c(F)cccc1Cl | enzyme activity | inhibitor |  | 5 µM | remaining activity | 111% |
| COc1cccc(CCNc2nc3cc(C(=O)O)ccc3c3cnccc23)c1 | enzyme activity | inhibitor | radiometric | 1 µM | remaining activity | -8% |
| CN1CC(Oc2cnc(C#N)cc2-c2ccn3nc(NC(=O)C4CC4)cc3c2)C1 | enzyme activity | inhibitor |  | 1 µM | inhibition | 2% |
| O=C(O)c1ccc2c(c1)nc(NCc1ccccc1)c1ccncc12 | enzyme activity | inhibitor | radiometric | 1 µM | remaining activity | 33% |
| CNC(=O)Nc1ccc2c(c1)CC[C@@]21OC(=O)N(CC(=O)N(Cc2ccc(F)cc2)[C@@H](C)C(F)(F)F)C1=O | cell-free assay |  | competition with immobilised ligand | 1 µM | remaining binding | 97% |
| Cc1ccc(NC(=O)c2ccc(CN3CCN(C)CC3)cc2)cc1Nc1nc(-c2cccnc2)cs1 | cell-free assay |  |  | 0.5 µM | remaining signal | 101% |
| O=C(O)c1ccc2c(c1)nc(Nc1ccccc1Cl)c1ncncc12 | enzyme activity | inhibitor | radiometric | 1 µM | remaining activity | -3% |
| CS(=O)(=O)c1cc(C2(NC(=O)c3cncc4c3cnn4-c3ccc(F)cc3)CC2)ccn1 | cell-free assay |  | competition with immobilised ligand | 1 µM | remaining binding | 100% |
| COc1ccc(COc2ccc(Cc3cnc(N)nc3N)cc2OC)cc1 | cell-free assay |  |  | 0.5 µM | remaining signal | 97.7% |
| N#CC1(c2ccccn2)CCN(Cc2cc(C(=O)N3CCCC3)c(=O)n3ccccc23)CC1 | cell-free assay |  | competition with immobilised ligand | 1 µM | remaining binding | 67% |
| COc1cccc(Nc2nc3cc(C(=O)O)ccc3c3cnccc23)c1 | enzyme activity | inhibitor | radiometric | 1 µM | remaining activity | -14% |
